Reference: ChEMBL document CHEMBL1165950, “Design and synthesis of new potent anticancer pyrazoles with high FLT3 kinase inhibitory selectivity” (Bioorg Med Chem, 2010)

Columns and labels:
Assay type in all cases: functional
[1] = system: A498; assay: Cytotoxicity against human A498 cells assessed as cell growth at 0.001 uM after 48 hrs by sulforhodamine B assay; conditions: A498, 48 h, read-out: Activity
Procedure, shortened: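 NCI-60 five-dose screen. Cells were grown in RPMI 1640 with 5% FBS and 2 mM L-glutamine, plated at 5000–40,000 cells/well and preincubated for 24 h. Time-zero plates were TCA-fixed. DMSO-solubilized drug was added at five concentrations (10-fold or ½-log serial dilutions) for 48 h at 37 °C, 5% CO2. Cells were TCA-fixed, stained with 0.4% SRB and read at 515 nm. Percent growth used time-zero, control and test absorbances.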

[2] = system: NCI-H226; assay: Cytotoxicity against human NCI-H226 cells assessed as cell growth at 0.001 uM after 48 hrs by sulforhodamine B assay; conditions: NCI-H226, 48 h, read-out: Activity
[3] = system: HCT-15; assay: Cytotoxicity against human HCT15 cells assessed as cell growth at 0.001 uM after 48 hrs by sulforhodamine B assay; conditions: HCT-15, 48 h, read-out: Activity
[4] = system: NCI/ADR-RES; assay: Growth inhibition of human NCI/ADR-RES cells after 48 hrs by sulforhodamine B assay; conditions: for CC50: read-out: LC50 (the source's name)
Procedure, shortened: (§1)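 NCI 60-cell screen, five-dose mode. Cells grown in RPMI 1640 with 5% FBS and 2 mM L-glutamine and plated at 5000-40,000 cells/well according to doubling time. After 24 h preincubation, a Tz plate was TCA-fixed. Five concentrations (10-fold or 1/2 log dilutions) were applied for 48 h at 37 °C. SRB staining read at 515 nm. IC50 taken from [(Ti-Tz)/(C-Tz)]×100 = 50.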

[5] = system: RXF 393; assay: Cytotoxicity against human RXF393 cells assessed as cell growth at 0.01 uM after 48 hrs by sulforhodamine B assay; conditions: RXF 393, 48 h, read-out: Activity
[6] = system: SR; assay: Cytotoxicity against human SR cells assessed as cell growth at 10 uM after 48 hrs by sulforhodamine B assay; conditions: read-out: Activity
[7] = Growth inhibition of human NCI60 cells at 10 uM after 48 hrs by sulforhodamine B assay relative to control; conditions: NCI60, 48 h, read-out: GI
Procedure, shortened: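 Single-dose NCI screen at 10 µM across the 60-line panel, 48 h exposure at 37 °C after a 24 h preincubation. Adherent cells were fixed with cold TCA and stained with 0.4% SRB, and absorbance was read at 515 nm. Inhibition % was taken as 100 minus growth %, and the mean across all lines was reported.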

[8] = system: EKVX; assay: Cytotoxicity against human EKVX cells assessed as cell growth at 0.001 uM after 48 hrs by sulforhodamine B assay; conditions: read-out: Activity
[9] = system: T47D; assay: Cytotoxicity against human T47D cells assessed as cell growth at 0.01 uM after 48 hrs by sulforhodamine B assay; conditions: read-out: Activity
[10] = system: PC-3; assay: Cytotoxicity against human PC3 cells assessed as cell growth at 100 nM after 48 hrs by sulforhodamine B assay; conditions: PC-3, 48 h, read-out: Activity
[11] = system: EKVX; assay: Cytotoxicity against human EKVX cells assessed as cell growth at 0.01 uM after 48 hrs by sulforhodamine B assay; conditions: read-out: Activity
[12] = system: SNB-75; assay: Cytotoxicity against human SNB75 cells assessed as cell growth at 10 uM; conditions: read-out: Activity
Procedure, shortened: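 NCI-60 screen: cells grown in RPMI 1640 with 5% FBS and 2 mM L-glutamine, plated at 5000–40,000 cells/well according to doubling time, and preincubated 24 h at 37 °C, 5% CO2. The single 10 µM dose (DMSO stock) was added, then incubated 48 h. Cells were TCA-fixed and stained with 0.4% SRB, read at 515 nm, and growth % calculated against time-zero and control plates.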

[13] = system: NCI-H322M; assay: Growth inhibition of human NCI-H322M cells after 48 hrs by sulforhodamine B assay; conditions: for CC50: read-out: LC50 (the source's name); procedure, shortened: as §1
[14] = system: MOLT-4; assay: Cytotoxicity against human MOLT4 cells assessed as cell growth at 100 nM after 48 hrs by sulforhodamine B assay; conditions: MOLT-4, 48 h, read-out: Activity
[15] = system: HOP-62; assay: Cytotoxicity against human HOP62 cells assessed as cell growth at 10 uM; conditions: read-out: Activity
Procedure, shortened: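 Single-dose NCI-60 screen at 10 µM. Cells were grown in RPMI 1640 with 5% FBS and 2 mM L-glutamine, then treated for 48 h at 37 °C. Protein was measured by SRB staining with absorbance at 515 nm. Percentage growth was recorded, and inhibition percentage was calculated as 100 minus growth percentage.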

[16] = system: U-251; assay: Cytotoxicity against human U251 cells assessed as cell growth at 1 uM after 48 hrs by sulforhodamine B assay; conditions: U-251, 48 h, read-out: Activity
[17] = system: Malme-3M; assay: Cytotoxicity against human MALME-3M cells assessed as cell growth at 1 uM after 48 hrs by sulforhodamine B assay; conditions: read-out: Activity
[18] = system: U-251; assay: Cytotoxicity against human U251 cells assessed as cell growth at 100 nM after 48 hrs by sulforhodamine B assay; conditions: U-251, 48 h, read-out: Activity
[19] = system: MDA-MB-468; assay: Cytotoxicity against human MDA-MB-468 cells assessed as cell growth at 100 nM after 48 hrs by sulforhodamine B assay; conditions: MDA-MB-468, 48 h, read-out: Activity
[20] = system: SF-539; assay: Growth inhibition of human SF539 cells after 48 hrs by sulforhodamine B assay; conditions: SF-539, 48 h; for CC50: read-out: LC50 (the source's name); procedure, shortened: as §1
[21] = system: TK-10; assay: Cytotoxicity against human TK10 cells assessed as cell growth at 100 nM after 48 hrs by sulforhodamine B assay; conditions: TK-10, 48 h, read-out: Activity
[22] = system: SW-620; assay: Cytotoxicity against human SW620 cells assessed as cell growth at 1 uM after 48 hrs by sulforhodamine B assay; conditions: SW-620, 48 h, read-out: Activity
[23] = system: SW-620; assay: Cytotoxicity against human SW620 cells assessed as cell growth at 100 nM after 48 hrs by sulforhodamine B assay; conditions: SW-620, 48 h, read-out: Activity
[24] = system: SF-539; assay: Cytotoxicity against human SF539 cells assessed as cell growth at 0.001 uM after 48 hrs by sulforhodamine B assay; conditions: SF-539, 48 h, read-out: Activity
[25] = system: SN12C; assay: Cytotoxicity against human SN12C cells assessed as cell growth at 10 uM after 48 hrs by sulforhodamine B assay; conditions: read-out: Activity
[26] = system: NCI-H460; assay: Growth inhibition of human NCI-H460 cells after 48 hrs by sulforhodamine B assay; conditions: NCI-H460, 48 h; for CC50: read-out: LC50 (the source's name); procedure, shortened: as §1
[27] = system: LOX IMVI; assay: Cytotoxicity against human LOXIMVI cells assessed as cell growth at 1 uM after 48 hrs by sulforhodamine B assay; conditions: read-out: Activity
[28] = system: UACC-257; assay: Cytotoxicity against human UACC257 cells assessed as cell growth at 0.01 uM after 48 hrs by sulforhodamine B assay; conditions: UACC-257, 48 h, read-out: Activity
[29] = system: OVCAR-3; assay: Cytotoxicity against human OVCAR-3 cells assessed as cell growth at 1 uM after 48 hrs by sulforhodamine B assay; conditions: OVCAR-3, 48 h, read-out: Activity

Row | Structure (SMILES) | growth at 0.001 µM [1] | growth at 0.001 µM [2] | growth at 0.001 µM [3] | GI50 [4] | TGI [4] | CC50 [4] | growth at 0.01 µM [5] | growth at 10 µM [6] | inhibition of growth at 10 µM [7] | growth at 0.001 µM [8] | growth at 0.01 µM [9] | growth at 0.1 µM [10] | growth at 0.01 µM [11] | growth at 10 µM [12] | GI50 [13] | TGI [13] | CC50 [13] | growth at 0.1 µM [14] | growth at 10 µM [15] | growth at 1 µM [16] | also measured
1 | Cc1cc(O)cc(-c2nn(CC#N)cc2-c2ccnc(-c3ccc(N(C)C)cc3)c2)c1 | 101% | 100% | 86% | 2.54 µM | 7.93 µM | > 100 µM | 104% | 4% | 65.3% | 96% | 90% | 94% | 86% | -12.8% | 6.08 µM | 59.8 µM | > 100 µM | 89% | 36.5% | 8% | growth at 1 µM [17]: 27%; growth at 0.1 µM [18]: 91%; growth at 0.1 µM [19]: 77%; GI50 [20]: 2.12 µM; TGI [20]: 5.33 µM; CC50 [20]: 27.3 µM; growth at 0.1 µM [21]: 125%; growth at 1 µM [22]: 10%; growth at 0.1 µM [23]: 83%; growth at 0.001 µM [24]: 97%; growth at 10 µM [25]: -29%; GI50 [26]: 2.79 µM; TGI [26]: 10.2 µM; CC50 [26]: 70.5 µM; growth at 1 µM [27]: 29%; growth at 0.01 µM [28]: 81%; growth at 1 µM [29]: -40%
2 | COc1cc(C)cc(-c2c(-c3ccnc(-c4ccc(C(C)=O)cc4)c3)cnn2CC#N)c1 | 74% | 100% | 94% | 2.87 µM | > 100 µM | > 100 µM | 101% | 28% | 33.4% | 95% | 92% | 83% | 97% | 57.9% | > 100 µM | > 100 µM | > 100 µM | 81% | 78.1% | 4% | growth at 1 µM [17]: 36%; growth at 0.1 µM [18]: 89%; growth at 0.1 µM [19]: 68%; GI50 [20]: 2.02 µM; TGI [20]: 4.66 µM; CC50 [20]: > 100 µM; growth at 0.1 µM [21]: 111%; growth at 1 µM [22]: 12%; growth at 0.1 µM [23]: 71%; growth at 0.001 µM [24]: 92%; growth at 10 µM [25]: 34%; GI50 [26]: 2.41 µM; CC50 [26]: > 100 µM; growth at 1 µM [27]: 19%; growth at 0.01 µM [28]: 81%; growth at 1 µM [29]: -10%
3 | COc1cc(C)cc(-c2c(-c3ccnc(-c4ccc(N(C)C)cc4)c3)cnn2CC#N)c1 | 94% | 95% | 100% | 0.0479 µM | > 100 µM | > 100 µM | 84% | -38% | 88.4% | 97% | 36% | 11% | 81% | -21.1% | 0.331 µM | > 100 µM | > 100 µM | 9% | 14.9% | 6% | growth at 1 µM [17]: 40%; growth at 0.1 µM [18]: 6%; growth at 0.1 µM [19]: -50%; GI50 [20]: 0.127 µM; CC50 [20]: > 100 µM; growth at 0.1 µM [21]: 44%; growth at 1 µM [22]: 11%; growth at 0.1 µM [23]: 12%; growth at 0.001 µM [24]: 104%; growth at 10 µM [25]: 16%; GI50 [26]: 0.0577 µM; TGI [26]: 0.282 µM; CC50 [26]: 4.99 µM; growth at 1 µM [27]: 12%; growth at 0.01 µM [28]: 38%; growth at 1 µM [29]: 3%
